Reference: ChEMBL document CHEMBL1123311, “Synthesis and antitumor and antiviral properties of 5-halo- and 5-(trifluoromethyl)-2'-deoxyuridine 3',5'-cyclic monophosphates and neutral triesters” (1986)
≈ marks a conversion by molar mass, not a printed value.

Assays:
Human alphaherpesvirus 2 [1] = test: Evaluation of antiviral activity against Herpes simplex virus type 2 (HSV-2) strain 196.; type: functional
In short: (§1)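 Virus-induced cytopathogenicity scored in primary rabbit kidney cell cultures. Value is the minimum concentration reducing cytopathogenicity by 50%. Cytotoxicity on uninfected cells was read as the minimal concentration causing a microscopically detectable change in normal cell morphology, tested up to 400 μg/mL.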

Vaccinia virus = test: Evaluation of antiviral activity against Vaccinia virus; type: functional; conditions: Orthopoxvirus vaccinia; in short: as §1
Human alphaherpesvirus 2 [2] = test: Evaluation of antiviral activity against Herpes simplex virus type 2 (HSV-2) strain G; type: functional; in short: as §1
Human alphaherpesvirus 2 [3] = test: Evaluation of antiviral activity against Herpes simplex virus type 2 (HSV-2) strain Lyons; type: functional; in short: as §1
Human alphaherpesvirus 1 [4] = test: Evaluation of antiviral activity against Herpes simplex virus type 1 (HSV-1) strain KOS.; type: functional; in short: as §1
Homo sapiens = species on record: Homo sapiens; test: Evaluation for antitumor activity against human lymphoblast Raji cells; type: functional; conditions: for IC50: Homo sapiens, Raji, read-out: ID50 (the source's name)
Human alphaherpesvirus 1 [5] = test: Evaluation of antiviral activity against Herpes simplex virus type 1 (HSV-1) strain F; type: functional; in short: as §1
L1210 [6] = test: Evaluation of antitumor activity against mutant murine leukemia L1210 cells; type: functional; conditions: Mus musculus, read-out: ID50 (the source's name)
In short: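 Proliferation of mutant murine leukemia L1210/BdUrd cells, selected from parental L1210/0 for growth in 260 μg/mL 5-bromo-2'-deoxyuridine. Value is the dose inhibiting proliferation by 50%.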

[7] = test system: Vesicular stomatitis virus; test: Evaluation of antiviral activity against Vesicular stomatitis virus.; type: functional; in short: as §1
L1210 [8] = test: Evaluation of cytostatic activity by using antitumor assays against murine leukemia L1210 cells; type: functional; conditions: Mus musculus, read-out: ID50 (the source's name)
Raji = test: Evaluation of antitumor activity against thymidine kinase deficient Raji cell line; type: functional; conditions: Homo sapiens, read-out: ID50 (the source's name)
[9] = biological target: Thymidylate synthase (Mus musculus) (UniProt P07607); test: Compound was evaluated for the inhibition of L1210 Thymidylate synthase
Sequence of Thymidylate synthase (Mus musculus) (P07607 whole entry, looked up): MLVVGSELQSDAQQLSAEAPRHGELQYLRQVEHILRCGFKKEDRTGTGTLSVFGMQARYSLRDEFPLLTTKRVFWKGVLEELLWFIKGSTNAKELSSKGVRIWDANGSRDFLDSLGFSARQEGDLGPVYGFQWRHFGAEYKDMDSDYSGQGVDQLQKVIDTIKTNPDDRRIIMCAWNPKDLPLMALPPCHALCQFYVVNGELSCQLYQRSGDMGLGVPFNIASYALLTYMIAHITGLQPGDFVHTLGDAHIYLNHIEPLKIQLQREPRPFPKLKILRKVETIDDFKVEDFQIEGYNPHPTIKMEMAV
In short: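 Thymidylate (dTMP) synthetase inhibition measured with a partially purified extract of L1210 cells as the enzyme source.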

Human alphaherpesvirus 1 [10] = test: Evaluation of antiviral activity against Herpes simplex virus type 1 (HSV-1) strain McIntyre; type: functional; in short: as §1
[11] = test system: Vesicular stomatitis virus; test: Compound was evaluated for the antiviral activity against Vesicular stomatitis virus.; type: functional; in short: as §1
[12] = biological target: Thymidylate synthase (Mus musculus) (UniProt P07607); test: Compound was evaluated for the inhibition of L1210 thymidylate synthetase (L1210 dTMP)
In short: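 Enzyme source was a partially purified extract of murine leukemia L1210 cells. The dTMP synthetase assay followed an earlier published method, and no reaction conditions are given here.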

Human alphaherpesvirus 1 [13] = test: Compound was evaluated for the antiviral activity against Herpes simplex virus type 1 (HSV-1) strain KOS.; type: functional; conditions: read-out: ID50 (the source's name); in short: as §1
Human alphaherpesvirus 1 [14] = test: Compound was evaluated for the antiviral activity against Herpes simplex virus type 1 (HSV-1) strain F; type: functional; conditions: read-out: ID50 (the source's name); in short: as §1

Row | Structure (SMILES) | MIC50 (Human alphaherpesvirus 2 [1]) | MIC50 (Vaccinia virus) | MIC50 (Human alphaherpesvirus 2 [2]) | MIC50 (Human alphaherpesvirus 2 [3]) | MIC50 (Human alphaherpesvirus 1 [4]) | IC50 (Homo sapiens) | MIC50 (Human alphaherpesvirus 1 [5]) | IC50 (L1210 [6]) | MIC50 [7] | IC50 (L1210 [8]) | IC50 (Raji) | Ki/Km [9] | MIC50 (Human alphaherpesvirus 1 [10]) | MIC50 [11] | Ki/Km [12] | IC50 (Human alphaherpesvirus 1 [13]) | IC50 (Human alphaherpesvirus 1 [14]) | ID50 (Homo sapiens)
1 | O=c1[nH]c(=O)n([C@H]2C[C@H](O)[C@@H](COP(=O)(O)O)O2)cc1Br | 0.2 µg/mL (≈ 0.517 µM) | 0.07 µg/mL (≈ 0.181 µM) | 0.2 µg/mL (≈ 0.517 µM) | 0.07 µg/mL (≈ 0.181 µM) | 0.2 µg/mL (≈ 0.517 µM) | 26 µg/mL (≈ 67.2 µM) | 0.2 µg/mL (≈ 0.517 µM) | 457 µg/mL (≈ 1180 µM) | > 400 µg/mL | 34.6 µg/mL (≈ 89.4 µM) | > 1000 µg/mL | 2.16 | 0.2 µg/mL (≈ 0.517 µM) | – | – | – | – | –
2 | N.O=c1[nH]c(=O)n([C@H]2C[C@@H]3O[PH](O)(O)OC[C@H]3O2)cc1Cl | 150 µg/mL | 2 µg/mL | 40 µg/mL | 20 µg/mL | 20 µg/mL | 337 µg/mL | 100 µg/mL | > 1000 µg/mL | – | 337 µg/mL | > 1000 µg/mL | – | 100 µg/mL | > 400 µg/mL | > 356 | – | – | –
3 | O=c1[nH]c(=O)n([C@H]2C[C@H](O)[C@@H](CO)O2)cc1I [IDOXURIDINE] | 0.4 µg/mL (≈ 1.13 µM) | 0.2 µg/mL (≈ 0.565 µM) | 0.2 µg/mL (≈ 0.565 µM) | 0.1 µg/mL (≈ 0.282 µM) | 0.2 µg/mL (≈ 0.565 µM) | 8 µg/mL (≈ 22.6 µM) | 0.2 µg/mL (≈ 0.565 µM) | > 500 µg/mL | > 400 µg/mL | 16 µg/mL (≈ 45.2 µM) | > 500 µg/mL | – | 0.2 µg/mL (≈ 0.565 µM) | – | – | – | – | –
4 | N.O=c1[nH]c(=O)n([C@H]2C[C@@H]3O[PH](O)(O)OC[C@H]3O2)cc1Br | 20 µg/mL | 1 µg/mL | 2 µg/mL | 2 µg/mL | 2 µg/mL | 224 µg/mL | 2 µg/mL | > 1000 µg/mL | > 400 µg/mL | 457 µg/mL | > 1000 µg/mL | > 354 | 2 µg/mL | – | – | – | – | –
5 | N.O=c1[nH]c(=O)n([C@H]2C[C@@H]3O[PH](O)(O)OC[C@H]3O2)cc1F | ≥ 400 µg/mL | 1.5 µg/mL | ≥ 300 µg/mL | ≥ 200 µg/mL | > 400 µg/mL | 0.164 µg/mL | > 400 µg/mL | 7.4 µg/mL | > 400 µg/mL | 0.06 µg/mL | 19 µg/mL | – | > 400 µg/mL | – | 38 | – | – | –
6 | O=c1[nH]c(=O)n([C@H]2C[C@H](O)[C@@H](COP(=O)(O)O)O2)cc1F [5-FLUORODEOXYURIDYLATE] | 100 µg/mL (≈ 307 µM) | 0.2 µg/mL (≈ 0.613 µM) | 7 µg/mL (≈ 21.5 µM) | 20 µg/mL (≈ 61.3 µM) | 10 µg/mL (≈ 30.7 µM) | 0.013 µg/mL (≈ 0.0399 µM) | 10 µg/mL (≈ 30.7 µM) | 3 µg/mL (≈ 9.2 µM) | > 200 µg/mL | 0.003 µg/mL (≈ 0.0092 µM) | 2.41 µg/mL (≈ 7.39 µM) | 0.018 | 10 µg/mL (≈ 30.7 µM) | – | – | – | – | –
7 | N.O=c1[nH]c(=O)n([C@H]2C[C@@H]3O[PH](O)(O)OC[C@H]3O2)cc1I | 20 µg/mL | 2 µg/mL | 10 µg/mL | 7 µg/mL | 2 µg/mL | 54 µg/mL | 2 µg/mL | > 500 µg/mL | > 400 µg/mL | ≥ 500 µg/mL | > 500 µg/mL | > 355 | 7 µg/mL | – | – | – | – | –
8 | O=c1[nH]c(=O)n([C@H]2C[C@H](O)[C@@H](COP(=O)(O)O)O2)cc1/C=C/Br | > 400 µg/mL | 7 µg/mL (≈ 16.9 µM) | 20 µg/mL (≈ 48.4 µM) | 100 µg/mL (≈ 242 µM) | 0.02 µg/mL (≈ 0.0484 µM) | – | 0.02 µg/mL (≈ 0.0484 µM) | – | > 400 µg/mL | – | – | – | 0.02 µg/mL (≈ 0.0484 µM) | – | – | – | – | –
9 | COP1(=O)OC[C@H]2O[C@@H](n3cc(I)c(=O)[nH]c3=O)C[C@@H]2O1 (some centres undefined) | 300 µg/mL (≈ 698 µM) | 20 µg/mL (≈ 46.5 µM) | 300 µg/mL (≈ 698 µM) | 150 µg/mL (≈ 349 µM) | – | – | – | – | > 400 µg/mL | – | – | – | 70 µg/mL (≈ 163 µM) | – | – | 150 µg/mL (≈ 349 µM) | 150 µg/mL (≈ 349 µM) | –
10 | O=c1[nH]c(=O)n([C@H]2C[C@@H]3OP(=O)(OCc4ccccc4)OC[C@H]3O2)cc1I (some centres undefined) | 70 µg/mL (≈ 138 µM) | 2 µg/mL (≈ 3.95 µM) | 20 µg/mL (≈ 39.5 µM) | 7 µg/mL (≈ 13.8 µM) | 20 µg/mL (≈ 39.5 µM) | > 100 µg/mL | 7 µg/mL (≈ 13.8 µM) | > 100 µg/mL | > 200 µg/mL | > 100 µg/mL | > 100 µg/mL | – | 20 µg/mL (≈ 39.5 µM) | – | – | – | – | 69 µg/mL (≈ 136 µM)
